Most compounds without a hit are left out; they make up all but 1.4% or so of the library.
FXIIa inh: human FXIIa protease inhibitors, primary screen, biochemical, 1536-well | Coagulation factor XII (Homo sapiens), P00748 | purified FXIIa, Boc-QGR-AMC fluorogenic substrate, 2 h | inhibition, % at 5 µM | hit rate 0.3% among 220,000 | AID 800, 2007; in the data active = inhibition above about 40%;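 note: 0% = enzyme with no compound and 100% = blank without enzyme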
KLK5 inh: human KLK5 protease inhibitors, primary screen, biochemical, 1536-well; recombinant hK5, fluorogenic AMC substrate cleavage; inhibition, % at 5 µM; hit rate 0.59% among 210,000;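 active = inhibition of 40% or more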;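 note: 0% = enzyme controls without compound and 100% = no-enzyme blanks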
m-calpain inh: inhibitors of pig calpain II, primary screen, biochemical, fluorogenic peptide substrate, 1536-well. purified calpain II, 30 min. inhibition, % at 16 µM. hit rate 0.37% among 220,000. AID 1236, 2008;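 active = inhibition above about 50%, limit read from the data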
Thrombin inh: human alpha-thrombin inhibitors, primary screen, counter-screen for coagulation protease inhibitor project, biochemical, 1536-well, fluorogenic AMC substrate | Boc-VPR-AMC fluorogenic substrate cleavage | inhibition, % at 5 µM | hit rate 0.26% among 220,000 | AID 1046, 2008;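 active = inhibition at or above 40%; inactive = inhibition below 40%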;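 note: 0% = enzyme with no compound and 100% = wells without enzyme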
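System: human alpha-thrombin protein; Compound dosing: one concentration per compound, 5 µM, with 0.2% DMSO; Timing: reaction at room temperature; Technique: AMC fluorescence, 355/460 nm; Controls: enzyme without compound as high, wells lacking enzyme as low.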
FXIa inh 1536: human FXIa protease inhibitors, primary screen, biochemical, 1536-well; Coagulation factor XI (Homo sapiens), P03951; inhibition, % at 5 µM; hit rate 0.14% among 220,000; purified FXIa, Boc-Glu-Ala-Arg-AMC fluorogenic substrate;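 active = inhibition of at least 40%; inactive = inhibition below 40%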;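 note: fluorescence of freed AMC excited at 355 nm; 0% = enzyme without compound and 100% = no enzyme blank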
Target sequence (P03951 19-387 limits assumed): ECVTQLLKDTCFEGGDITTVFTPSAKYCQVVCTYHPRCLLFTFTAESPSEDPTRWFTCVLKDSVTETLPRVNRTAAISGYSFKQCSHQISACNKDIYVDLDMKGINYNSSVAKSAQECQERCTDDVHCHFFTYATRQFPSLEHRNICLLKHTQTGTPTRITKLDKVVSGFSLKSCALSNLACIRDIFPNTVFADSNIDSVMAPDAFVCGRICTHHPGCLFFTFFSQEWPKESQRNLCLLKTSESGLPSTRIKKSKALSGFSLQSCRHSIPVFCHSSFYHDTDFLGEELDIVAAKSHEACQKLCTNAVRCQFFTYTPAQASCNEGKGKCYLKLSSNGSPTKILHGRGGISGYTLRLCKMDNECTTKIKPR
Target sequence (P03951 388-625 limits assumed): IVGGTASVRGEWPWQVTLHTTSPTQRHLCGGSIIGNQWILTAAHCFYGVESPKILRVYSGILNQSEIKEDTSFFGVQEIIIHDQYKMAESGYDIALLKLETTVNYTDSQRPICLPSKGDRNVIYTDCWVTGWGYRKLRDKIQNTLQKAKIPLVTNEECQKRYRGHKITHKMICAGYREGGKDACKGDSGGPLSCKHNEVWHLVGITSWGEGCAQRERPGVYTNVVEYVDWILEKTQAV
Numbers without * were called inactive; / = no result given.

SMILES	FXIIa inh	KLK5 inh	m-calpain inh	Thrombin inh	FXIa inh 1536
C[C@H]1O[C@H](O[C@H]2[C@H](O)[C@@H](O)[C@@H](O[C@H]3[C@H](O)[C@@H](O)C(O)O[C@@H]3CO)O[C@@H]2CO)[C@H](O)[C@@H](O)[C@@H]1N[C@H]1C=C(CO)[C@@H](O)[C@H](O)[C@H]1O (stereo partly specified)	/	/	8.7	/	/
O=C(NCc1n[nH]c(=S)n1-c1ccc(Br)cc1)c1ccc(S(=O)(=O)N2CCOCC2)cc1	7.7	/	-27.8	-3.2	-5.9
Cc1ccc(C2=Nc3ccccc3SC(c3cccc([N+](=O)[O-])c3)C2)cc1 (stereo unspecified)	3.1	1.8	13.8	-2.0	0.1
Cc1cccc(OCCCSc2nc3ccc(C)cc3[nH]2)c1	0.2	-15.1	71.4*	10.1	-14.2
Cc1ccccc1NC(=O)c1ccc(NC(=O)C2CC(=O)OC23CCCCC3)cc1 (stereo unspecified)	16.7	15.2	18.5	64.1*	30.5
O=C(c1cccc(-c2ccc(O)cc2)c1)N1CCN(c2ccc(F)cc2)CC1	2.6	-7.9	-19.8	1.1	-3.3
CC(C)(C)NC(=O)c1ccc(Sc2ccccc2)c([N+](=O)[O-])c1	2.4	9.6	54.1*	8.5	12.1
Cc1sc(NC(=S)NC(=O)c2cccs2)nc1-c1ccc(C(C)C)cc1	-1.4	-12.8	62.4*	6.6	0.7
C=CCOc1ccc(CNC(C)(C)CO)cc1OC	7.4	17.9	18.3	-4.1	2.4
CCn1c(-c2ccccc2)c[nH]c1=S	3.5	-7.9	-38.7	-5.3	-6.7
CCOCCCNc1ccc(N2C(=O)C3CCCCC3C2=O)cc1[N+](=O)[O-] (stereo unspecified)	13.2	1.6	58.7*	-8.1	7.1
CCn1c(SCC(=O)c2ccccc2)nnc1-c1cnccn1	4.5	42.8*	9.4	15.7	17.6
Cc1ccc(NC(=O)CCCc2ccccc2)nc1	5.5	1.6	-13.0	-1.7	-2.6
COc1ccc(-c2ccc(-c3noc(-c4cccc(OC)c4)n3)c(OC)n2)cc1	-10.1	59.8*	/	-1.2	-6.3
COc1ccc(S(=O)(=O)n2nc(-c3ccc(Cl)cc3)cc2N)cc1OC	6.9	47.7*	31.6	4.5	-4.3
OC1(c2ccc(F)cc2)CCN(Cc2nnnn2Cc2cccs2)CC1	11.2	36.1	8.7	60.5*	1.8
O=C(Cc1ccccc1[N+](=O)[O-])Nc1ccccc1C(=O)N1CCOCC1	7.6	-2.4	12.7	-0.7	-1.3
NC(=O)CC(NC(=O)Cc1ccc(Br)cc1)c1ccc(NCc2ccc(F)cc2)c([N+](=O)[O-])c1 (stereo unspecified)	7.0	-0.2	5.9	-10.5	-2.0
COc1ccccc1N1CCN(C(=O)CCc2c[nH]c3ccccc23)CC1	7.0	1.0	16.5	-3.2	-1.3
Cc1ccc(Nc2ncnc(N)n2)cc1C	6.9	-4.2	-6.7	-9.6	-6.0
C/C(=N\O)C(C)NC(=O)c1ccccc1 (stereo unspecified)	20.0	-15.7	-5.3	-0.1	22.2
CCOC1=NN(c2ncc(C(F)(F)F)cc2Cl)C(=O)/C1=C/N(C)C	5.4	1.7	22.6	-4.4	1.7
O=C1c2oc3ccccc3c(=O)c2C(c2cccc(O)c2)N1CCCN1CCOCC1 (stereo unspecified)	7.9	-32.8	-8.6	-3.1	1.2
O=C(O)CNC(=O)c1ccc(Sc2ccccc2)c([N+](=O)[O-])c1	9.4	0.7	-4.9	-5.8	2.5
O=C(NCCCN1CCCC1)c1ccc2c(Cl)c3c(nc2c1)CCCC3	41.2*	0.8	-29.1	2.9	-3.9
SMILES	FXIIa inh	KLK5 inh	m-calpain inh	Thrombin inh	FXIa inh 1536
CCOC(=O)CSc1n[nH]c(NC(=O)c2cccc(C(F)(F)F)c2)n1	14.8	38.9	11.9	77.7*	-7.5
Cc1nn(C(C)C(=O)NCC2CCCO2)c(=O)c2cc3occc3n12 (stereo unspecified)	2.6	43.5*	1.5	10.7	6.8
Cc1ccc(Nc2ncccc2C(=O)NCc2cccs2)c(C)c1	6.2	0.0	18.5	-3.1	1.5
COc1ccc2ccccc2c1/C=N/NC(=O)c1sc(N)c(C#N)c1C	12.6	63.5*	21.2	21.2	7.3
O=c1[nH]c2cc3c(cc2cc1CN(Cc1nnnn1CC1CCCO1)C1CCCCC1)OCO3 (stereo unspecified)	-10.9	54.1*	-84.6	2.6	-4.9
Nc1c(C(=O)Nc2ccccc2F)sc2nc(-c3cccnc3)ccc12	6.3	-1.3	-83.4	-3.1	-0.2
Cc1nc(Sc2ccc(Br)cc2)c(C#N)c(C)c1[N+](=O)[O-]	7.4	7.0	19.2	0.7	-6.8
